Variants at the floor of the assay were thinned out.
B1: tRNA (parent)
chain: GUUCCGUUGGCGUAAUGGUAACGCGUCUCCCUCCUAAGGAGAAGACUGCGGGUUCGAGUCCCGUACGGAACG

Variants of: B1
Assay: yeast fitness relative to wild type (ratio to wild type); higher = fitter; tRNA-Arg(CCU), competitive growth, 37 C, YPD
Method in brief: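 A pool of Saccharomyces cerevisiae strains, each with a tRNA-Arg(CCU) gene variant at the native genomic locus, was competed in YPD at 37°C for 24 hours across six parallel replicates. The variants had been chemically synthesised at a 3% per-site mutation rate over 69 sites, and gene amplicons before and after competition were read by 100-nucleotide paired-end sequencing. Darwinian fitness relative to wild type rested on changes in genotype frequencies. Genotypes required ≥ 100 starting reads, and estimates < 0.5 were set to 0.5.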

Compared with GUUCCGUUGGCGCAAUGGUAACGUGUCUCCCUCCUAAGGAAAAGACUGCGGGUUCGAGUCCAGUACGGAACG, GUUCCGUUGGCGCACUGGUGAUGCAUGUCACUCCUAAGGAGAAGACUGCGGGUUCGCGUCCCGUACGGAACG is higher in yeast fitness: ≤ 0.5 for the first, 0.542 for the second.

Going from GUUCCGUUGGCGCAAUGGUAGCGCGUCUCCGUCCUAAGGAGAAGGCUGCGGGUUCGAGUCCCGUACGGAACG to GUUCCGUUGGCGCAAUGGUAACGCGUUUCCCUCCUAAGGAGAAGACUGCGGGUUCGAGUCCCGUACGGAACG, the yeast fitness rises from 0.619 to 0.878.

GUUCCGUUGGCGCGAUGGUAACGCGUCUCCCUCCUAAGGAGCAGACUGCGGGUUCGAGUCGUGUACGGAACG and GUUCCGUUGGCGCACUGGUAACGCGUCUCCCUCCUAAGGAGAAGACUACGGGUUCGAGUCCCGUACGGAACG cannot be ordered by yeast fitness: ≤ 0.5 for the first, ≤ 0.5 for the second.

Going from GUUCCGUUGGCGCAUAGGAAACGCGUCUCCCUCUUAAGGAGAAGACUGCGGGUUCGCGUCCCGUACGGAACG to GUUCCGUUGGCGCAAUGGUAACGCGUCUCCCUCCUAAGGAGAUGACUGCGGGUUCGAGUCCCGUACGGAGCG, the yeast fitness rises from ≤ 0.5 to 0.966.

Compared with GUUCCGUUGGCGAAAUGGUAACGCGUCUCCCUCCUAAGGAGAAGACUGCGGGUUCGAGACCCGUACGGAACG, GUUCCGUUGGCGCAAUGGUAACGCGUCUCCCUCCUAAGGAGAAGACUGCGGGUUCGAGUCCCGUACGGAACG is higher in yeast fitness: 0.827 for the first, 1.01 for the second.

GUUCCGUUGGCGCAAUGGUAACGCGUCUCCCUCCUAAGGAGAUGAGUGCGGGUUCGAGUCCCGUACGGAACG and GUUCCGUUGGCGCAAUGGUAAGGCGUCUCCCUCCUUAGGAGAAGACUGCGGGUUCGAGUCCUGUAUGGCACG cannot be ordered by yeast fitness: ≤ 0.5 for the first, ≤ 0.5 for the second.

First: GUUCCGUUGGCGCAAUGGUAACGCGUCUCCCUCCUAUGGAGAAGACUGGGGGUUCGAGUCCCGUACGGAACG
Second: GUUCCGUUGGCGCAAUGGUAACGCGUCUACCUCCUAAGGAGAAGACUGCGGGUUCGAGUCCCGUACGGCACG
The yeast fitness of the first is lower: ≤ 0.5 for the first, 0.576 for the second.

Going from GUUCCGUUGGCGCAAUGGUAAUGCGUCUCCCUCCUAAGGAGAAGUCUGCGGGUUCGAGUCCCGUACGGAACG to GUUCCGUUGGCGCAAUGGUAAACCGUCUCCCUCUUGAGGUGAAGACUGCGGGUUCGAGUCCCGUACGGAACG, the yeast fitness falls from 0.713 to ≤ 0.5.

First: GUUCCGUUGGCGCAAUGGUAACGUGUCUCCCUCUUAAGGAGAAGACUGCGGGUUCGAGUCCCGUACGGAACG
Second: GUUCCGUUGGCGCAAUGGUAACGUGUCUCCCUCGUAAGGAGAAGACUGCGGGUUCGAGUCCCGUACGGAACG
The yeast fitness of the first is lower: ≤ 0.5 for the first, 0.556 for the second.

Compared with GUUCCGUUGGCGCAAUGGUAACGCGUGUCCCUCCUAAGGAGAAGACUGCGGGUUCGAGUCCCCUACGGAACG, GUUCCGUUGGCGCGAUGGUAACGAGUCUCCCGCCUACGGAGAAGACUGCGGGUUCGAGUCCCGAACGGAACG is higher in yeast fitness: 0.548 for the first, 0.646 for the second.

First: GUUCCGUUGGCGCAAUGGUCACGCGUCUCCCUCCUAAGGAGAAGACUGCGGGUUCGAGUCCCGUACGGAACG
Second: GUUCCGUUGGCGCAGUGGUAACGCGUCUACCUCCUAAGGAGAAGACUGCGGGUUCGAGUCCCGUACGGAACG
The yeast fitness of the first is higher: 0.903 for the first, 0.508 for the second.

Compared with GUUCCGUUGGCGCAAUGGUAACGCGUCUCCCUCCUAAGGAGAAGACUGCGGGUUCGAGUCCCGUGCGGACCG, GUUCCGUUGGCGCAAUGGUAAUGCGUCUCCCUCCUAAGGAGAAGCCUCCGGGUUCGAGUCCCGUACGGAACG is lower in yeast fitness: 0.744 for the first, ≤ 0.5 for the second.

GUUCCGUUGGCGCAAUGGUAACGCGUCUCCCUCCUAAGGAGUAGACUGCGGGUCCGAGUCCCGUCCGGAACG and GUUCCGUUGGCGCAAUGGUAAUGCGUCUCUCUCCUAAGGAGAAGACUGCGGGUUCGAGUCCCGUACGGAACG cannot be ordered by yeast fitness: ≤ 0.5 for the first, ≤ 0.5 for the second.

GUUCCGUUGGCGCAAUGGUAACGCGUAUCCCUCCUAAGGAGAAGACUGCGGGUUCGAGUCACGUACGGAACG and GUUCCGUUGGCGCAAUGGUACCGCGUUUCCCUCCUAAGGAGAAGACUGCGGGUUCGAGUCCCAUGCGGAACG cannot be ordered by yeast fitness: ≤ 0.5 for the first, ≤ 0.5 for the second.

GUUCCGUUGGCGCUAUGGUAACGCGUCUCCCUCCUAAGGAGAAGACUGCGGGUUCGAGUCACGUACGGAACG and GUUCCGUUGGCGCAAUGGUAACGCGUCUCCCUCCUAAGGAGAGGACUGCCGGUUCGAGUCCCGUACAGAACG cannot be ordered by yeast fitness: ≤ 0.5 for the first, ≤ 0.5 for the second.

Going from GUUCCGUUGGCGCAAUGGUAGCGCGUCUCCCUCCUAAGCAGAAGACUGCAGGUUCGAGGCAUGUACGGAACG to GUUCCGUUGGCGCAAUGGUAACGCGUCUCCCUCCUGAGGAGAAGAAUGAGGGUUCGAGUCCCGUACGGAACG, the yeast fitness falls from 0.502 to ≤ 0.5.

Going from GUUCCGUUGGCGCAAUGGUAACGCGUCUCCCUCCUAAGGCGAAGACUGCGGGUUCGAGUCCCGUACGGAACG to GUUCCGUUGGCGCAAUGGUAACGCGUCUCCCUCCUAAGGAGAGGACUGCGGGAUCGAGUCCCGUACGGAACG, the yeast fitness falls from 0.882 to ≤ 0.5.

Compared with GUUCCGUUGGCGCAAUGGUAACGCGUCUCCCUCCUAAGGAGAAGACUGCGGGUUCGAGUCCCGUACGGACCG, GUUCCGUUGGCGCACUGGUAACGCGUCUCCCUCCUAAGGAGAAGAGUGCGGGUUCGAGUCCCGUACGGCACG is lower in yeast fitness: 1.09 for the first, ≤ 0.5 for the second.

First: GUUCCGUUGGCGCAAUGGUACCGCGUCUCCUUCCUAAGGAGAAGACUGCGGGUUCGAGUCCCGUACGGAACG
Second: GUUCCGUUGGCGCAAUGGUAACGCGUCUCCCUCCUAAGGAGAAGACUGCGGGUUCGGGUCCCGUACGGAACG
The yeast fitness of the first is lower: ≤ 0.5 for the first, 0.919 for the second.
